The source made the active and inactive calls. The rule behind the calls is not given here.
Assays:
[1] = Activation of PI3K/Akt/mTOR signaling in human SH-SY5Y cells assessed as up regulation of HO-1 expression after 24 hrs by Western blot analysis; format: cell-based
Method in brief: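 HO-1 western blot in SH-SY5Y cells incubated 24 h with 1 at 0.1, 1 or 10 μM, without H₂O₂. Band densitometry expressed as % of control. Mean ± S.E.M. from three independent experiments.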

SH-SY5Y [2] = test: Neuroprotection against H2O2-induced toxicity in human SH-SY5Y cells assessed as LDH release at 1 uM preincubated for 6 hrs followed by H2O2 addition and measured after 24 hrs (reference value: 339.93 +/- 3.66 U/L); format: functional
SH-SY5Y [3] = test: Protection against H2O2-induced apoptosis in human SH-SY5Y cells assessed as early apoptotic cells at 10 uM preincubated for 6 hrs followed by H2O2 addition and measured after 24 hrs by Annexin V-FITC/propidium iodide staining based flow cytometry (reference value: 6.6%); format: functional
Mus musculus = test: Anti-parkinson's activity in MPTP-induced C57Bl/6 mouse model of Parkinson's disease assessed as increase in tyrosine hydroxylase expression in striatum at 10 to 20 mg/kg, ig pretreated for 10 days followed by MPTP challenge measured 10 days post MPTP addition by DAB staining based immunohistochemistry method; format: functional, organism-based
Method in brief: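 Tissue taken 10 days after MPTP injection from mice dosed orally with 1 (10 or 20 mg/kg). TH in SNpc and striatum by western blot, and by DAB immunostaining. Three of the mice per group analysed. Mean ± S.D., n = 6 mice/group.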

SH-SY5Y [4] = test: Protection against H2O2-induced apoptosis in human SH-SY5Y cells assessed as viable cells at 1 uM preincubated for 6 hrs followed by H2O2 addition and measured after 24 hrs by Annexin V-FITC/propidium iodide staining based flow cytometry (reference value: 12.4%); format: functional; conditions: read-out: Activity
[5] = Activation of PI3K/Akt/mTOR signaling in human SH-SY5Y cells assessed as up regulation of H2O2-induced HO-1 expression at 1 uM preincubated for 6 hrs followed by H2O2 addition and after 24 hrs by Western blot analysis (reference value: 181.53 +/- 24.67%); format: cell-based
Method in brief: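 SH-SY5Y cells pretreated 6 h with 1 (1 or 10 μM), then exposed to 600 μM H₂O₂ for 24 h. HO-1 measured by western blot with densitometry and expressed as % of control. Mean ± S.E.M., three independent experiments.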

SH-SY5Y [6] = test: Induction of apoptosis in non-stimulated human SH-SY5Y cells assessed as effect on cleaved caspase3 expression at 1 to 10 uM measured after 6 hrs by Western blot analysis; format: cell-based
Method in brief: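 Bax, Bcl-2 and cleaved caspase-3 measured by western blot in SH-SY5Y cells given 1 alone, with β-actin as internal standard. Mean ± S.E.M. of three independent experiments.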

## COC(=O)[C@H](Cc1ccccc1)NC(=O)/C=C/c1ccc(O)c(O)c1 [N-CAFFEOYL-PHENYLALANINE METHYL ESTER]
[1]
  Activity: Dose-dependent effect
SH-SY5Y [2]
  Activity: 269.12 U/L
SH-SY5Y [3]
  Activity: 4.5%
Mus musculus
  Activity: Active
SH-SY5Y [4]
  viability at 1 µM: 72%
[5]
  Activity: 274%
SH-SY5Y [6]
  Activity: Non-Toxic

Source: ChEMBL document CHEMBL4308887, “Synthesis and biological evaluation of clovamide analogues with catechol functionality as potent Parkinson's disease agents in vitro and in vivo” (Bioorg Med Chem Lett, 2019)
